system: Mus musculus; experiment: In vivo duration of action required to prevent death in mice, after iv administration of U-46619 (2 mg/kg) at 10 mg/kg po administration of compound; conditions: not given

| SMILES | T50 |
| --- | --- |
| CCCCCCCNC(=O)c1coc(C2C3CCC(O3)C2Cc2ccccc2CCC(=O)O)n1 (stereo not drawn) | 27.4 h |
| O=C(O)CCc1ccccc1CC1C2CCC(O2)C1c1nc(C(=O)NCCCCC2CCCCC2)co1 (stereo not drawn) | 49.6 h |
| CCCCCNC(=O)c1coc(C2C3CCC(O3)C2Cc2ccccc2CCC(=O)O)n1 (stereo not drawn) [BMS-180291] | 29.4 h |

species: Homo sapiens; experiment: Inhibitory activity against platelet aggregation, induced by U-46619 in human platelet rich plasma; type: functional; conditions: read-out: I 50
Outline: (§1)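 Human platelet-rich plasma. Aggregation was induced by exogenous arachidonic acid or by the TxA2 mimetic U-46,619, each at a single fixed agonist level. I50 was taken as the antagonist concentration giving 50% inhibition of aggregation.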

| SMILES | IC50 |
| --- | --- |
| C#CCCCCCNC(=O)c1coc(C2C3CCC(O3)C2Cc2ccccc2CCC(=O)O)n1 (stereo not drawn) | 31 nM |

same assay, conditions: read-out: I50

| IC50 | SMILES |
| --- | --- |
| 137 nM | O=C(O)CCc1ccccc1CC1C2CCC(O2)C1c1nc(C(=O)NCCCCN2CCCCC2)co1 (stereo not drawn) |
| 29 nM | O=C(O)CCc1ccccc1CC1C2CCC(O2)C1c1nc(C(=O)NCCCCC(F)(F)F)co1 (stereo not drawn) |
| 62 nM | COc1ccc(CCCCNC(=O)c2coc(C3C4CCC(O4)C3Cc3ccccc3CCC(=O)O)n2)cc1 (stereo not drawn) |
| 13 nM | CC(C)(Cc1ccccc1CC1C2CCC(O2)C1c1nc(C(=O)NCCCCC2CCCCC2)co1)C(=O)O (stereo not drawn) |
| 34 nM | O=C(O)Cc1cccc(CC2C3CCC(O3)C2c2nc(C(=O)NCCCCC3CCCCC3)co2)c1 (stereo not drawn) |
| 10 nM | O=C(O)CCc1ccccc1CC1C2CCC(O2)C1c1nc(C(=O)OCCCCC2CCCCC2)co1 (stereo not drawn) |

| SMILES | IC50 |
| --- | --- |
| CCC(C)(C)NC(=O)c1coc(C2C3CCC(O3)C2Cc2ccccc2CCC(=O)O)n1 (stereo not drawn) | 30 nM |
| O=C(O)CCc1ccccc1CC1C2CCC(O2)C1c1nc(C(=O)NCCCCc2ccccc2)co1 (stereo not drawn) | 13 nM |
| CC(C)(C)NC(=O)c1coc(C2C3CCC(O3)C2Cc2ccccc2CCC(=O)O)n1 (stereo not drawn) | 61 nM |
| CCCCCNC(=O)c1coc(C2C3CCC(O3)C2Cc2ccccc2CCC(=O)O)n1 (stereo not drawn) [BMS-180291] | 21 nM |

species: Homo sapiens; experiment: Inhibitory activity against platelet aggregation, induced by arachidonic acid in human platelet rich plasma; type: functional; conditions: read-out: I 50
Outline: as §1

| SMILES | IC50 |
| --- | --- |
| C#CCCCCCNC(=O)c1coc(C2C3CCC(O3)C2Cc2ccccc2CCC(=O)O)n1 (stereo not drawn) | 14 nM |

same assay, conditions: read-out: I50

| IC50 | SMILES |
| --- | --- |
| 30 nM | O=C(O)CCc1ccccc1CC1C2CCC(O2)C1c1nc(C(=O)NCCCCN2CCCCC2)co1 (stereo not drawn) |
| 12 nM | O=C(O)CCc1ccccc1CC1C2CCC(O2)C1c1nc(C(=O)NCCCCC(F)(F)F)co1 (stereo not drawn) |
| 16 nM | COc1ccc(CCCCNC(=O)c2coc(C3C4CCC(O4)C3Cc3ccccc3CCC(=O)O)n2)cc1 (stereo not drawn) |
| 4 nM | CC(C)(Cc1ccccc1CC1C2CCC(O2)C1c1nc(C(=O)NCCCCC2CCCCC2)co1)C(=O)O (stereo not drawn) |
| 12 nM | O=C(O)Cc1cccc(CC2C3CCC(O3)C2c2nc(C(=O)NCCCCC3CCCCC3)co2)c1 (stereo not drawn) |
| 2 nM | O=C(O)CCc1ccccc1CC1C2CCC(O2)C1c1nc(C(=O)OCCCCC2CCCCC2)co1 (stereo not drawn) |

| SMILES | IC50 |
| --- | --- |
| CCC(C)(C)NC(=O)c1coc(C2C3CCC(O3)C2Cc2ccccc2CCC(=O)O)n1 (stereo not drawn) | 12 nM |
| O=C(O)CCc1ccccc1CC1C2CCC(O2)C1c1nc(C(=O)NCCCCc2ccccc2)co1 (stereo not drawn) | 4 nM |
| CC(C)(C)NC(=O)c1coc(C2C3CCC(O3)C2Cc2ccccc2CCC(=O)O)n1 (stereo not drawn) | 12 nM |

system: Mus musculus; experiment: In vivo duration of action required to prevent death in mice, after i.v. administration of U-46619 (2 mg/kg) at 0.2 mg/kg p.o.; conditions: po

| SMILES | T50 |
| --- | --- |
| CCC(C)(C)NC(=O)c1coc(C2C3CCC(O3)C2Cc2ccccc2CCC(=O)O)n1 (stereo not drawn) | 8.8 h |
| O=C(O)CCc1ccccc1CC1C2CCC(O2)C1c1nc(C(=O)NCCCCc2ccccc2)co1 (stereo not drawn) | 20 h |
| CC(C)(C)NC(=O)c1coc(C2C3CCC(O3)C2Cc2ccccc2CCC(=O)O)n1 (stereo not drawn) | 7.4 h |
| CCCCCCCNC(=O)c1coc(C2C3CCC(O3)C2Cc2ccccc2CCC(=O)O)n1 (stereo not drawn) | 9.5 h |
| O=C(O)CCc1ccccc1CC1C2CCC(O2)C1c1nc(C(=O)NCCCCC2CCCCC2)co1 (stereo not drawn) | 22.5 h |
| C#CCCCCCNC(=O)c1coc(C2C3CCC(O3)C2Cc2ccccc2CCC(=O)O)n1 (stereo not drawn) | 11.1 h |
| CCCCCNC(=O)c1coc(C2C3CCC(O3)C2Cc2ccccc2CCC(=O)O)n1 (stereo not drawn) [BMS-180291] | 14.4 h |

target: T1, Thromboxane A2 receptor (Homo sapiens, UniProt P21731); experiment: Inhibitory binding activity against TXA2 receptor in human platelet membrane, using [3H]-SQ 29548 as the radioligand; conditions: not given
T1 sequence (P21731 whole entry): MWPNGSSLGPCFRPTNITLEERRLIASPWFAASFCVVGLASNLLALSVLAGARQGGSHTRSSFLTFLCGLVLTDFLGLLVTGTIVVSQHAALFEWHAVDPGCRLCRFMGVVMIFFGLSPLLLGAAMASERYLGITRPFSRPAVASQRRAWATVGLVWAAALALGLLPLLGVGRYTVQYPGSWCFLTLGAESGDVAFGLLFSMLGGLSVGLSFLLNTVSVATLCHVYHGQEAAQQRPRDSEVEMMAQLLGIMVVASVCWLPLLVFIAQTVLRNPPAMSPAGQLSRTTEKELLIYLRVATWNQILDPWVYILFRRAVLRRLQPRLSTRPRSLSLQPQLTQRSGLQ
Outline: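 Competition binding of [3H]-SQ 29,548 to TxA2 receptors in human platelet membranes, measured as inhibition of specific binding. Kd (inhibition constant) was calculated from each compound's I50 value. A slope factor is also reported.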

| SMILES | Kd |
| --- | --- |
| O=C(O)CCc1ccccc1CC1C2CCC(O2)C1c1nc(C(=O)NCCCCN2CCCCC2)co1 (stereo not drawn) | 22 nM |
| O=C(O)CCc1ccccc1CC1C2CCC(O2)C1c1nc(C(=O)NCCCCC(F)(F)F)co1 (stereo not drawn) | 4.8 nM |
| CCC(C)(C)NC(=O)c1coc(C2C3CCC(O3)C2Cc2ccccc2CCC(=O)O)n1 (stereo not drawn) | 0.8 nM |
| COc1ccc(CCCCNC(=O)c2coc(C3C4CCC(O4)C3Cc3ccccc3CCC(=O)O)n2)cc1 (stereo not drawn) | 0.3 nM |
| CC(C)(Cc1ccccc1CC1C2CCC(O2)C1c1nc(C(=O)NCCCCC2CCCCC2)co1)C(=O)O (stereo not drawn) | 36 nM |
| O=C(O)CCc1ccccc1CC1C2CCC(O2)C1c1nc(C(=O)NCCCCc2ccccc2)co1 (stereo not drawn) | 0.3 nM |
| O=C(O)Cc1cccc(CC2C3CCC(O3)C2c2nc(C(=O)NCCCCC3CCCCC3)co2)c1 (stereo not drawn) | 1.2 nM |
| O=C(O)CCc1ccccc1CC1C2CCC(O2)C1c1nc(C(=O)OCCCCC2CCCCC2)co1 (stereo not drawn) | 1 nM |
| CC(C)(C)NC(=O)c1coc(C2C3CCC(O3)C2Cc2ccccc2CCC(=O)O)n1 (stereo not drawn) | 19 nM |
| CCCCCCCNC(=O)c1coc(C2C3CCC(O3)C2Cc2ccccc2CCC(=O)O)n1 (stereo not drawn) | 0.2 nM |
| C#CCCCCCNC(=O)c1coc(C2C3CCC(O3)C2Cc2ccccc2CCC(=O)O)n1 (stereo not drawn) | 4.7 nM |
| CCCCCNC(=O)c1coc(C2C3CCC(O3)C2Cc2ccccc2CCC(=O)O)n1 (stereo not drawn) [BMS-180291] | 4 nM |

system: not listed separately; experiment: Partition coefficient (logP); type: physicochemical; conditions: octanol/water
Outline: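 log P came from reversed-phase TLC Rm values on C18 plates. Eluent was acetone in 0.5 M aqueous KBr, buffered with 0.25 N triethylammonium phosphate to pH 7.3. Values were converted with a calibration curve built from shake-flask partition coefficients (pH 7.0) of seven oxabicycloheptane compounds spanning a range of lipophilicities.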

| SMILES | logP |
| --- | --- |
| O=C(O)CCc1ccccc1CC1C2CCC(O2)C1c1nc(C(=O)NCCCCN2CCCCC2)co1 (stereo not drawn) | 0.53 |
| O=C(O)CCc1ccccc1CC1C2CCC(O2)C1c1nc(C(=O)NCCCCC(F)(F)F)co1 (stereo not drawn) | 1.59 |
| CCC(C)(C)NC(=O)c1coc(C2C3CCC(O3)C2Cc2ccccc2CCC(=O)O)n1 (stereo not drawn) | 0.51 |
| COc1ccc(CCCCNC(=O)c2coc(C3C4CCC(O4)C3Cc3ccccc3CCC(=O)O)n2)cc1 (stereo not drawn) | 2.49 |
| O=C(O)CCc1ccccc1CC1C2CCC(O2)C1c1nc(C(=O)NCCCCc2ccccc2)co1 (stereo not drawn) | 1.8 |
| CC(C)(C)NC(=O)c1coc(C2C3CCC(O3)C2Cc2ccccc2CCC(=O)O)n1 (stereo not drawn) | -0.02 |
| CCCCCCCNC(=O)c1coc(C2C3CCC(O3)C2Cc2ccccc2CCC(=O)O)n1 (stereo not drawn) | 2.88 |
| O=C(O)CCc1ccccc1CC1C2CCC(O2)C1c1nc(C(=O)NCCCCC2CCCCC2)co1 (stereo not drawn) | 3.93 |
| C#CCCCCCNC(=O)c1coc(C2C3CCC(O3)C2Cc2ccccc2CCC(=O)O)n1 (stereo not drawn) | 0.87 |
| CCCCCNC(=O)c1coc(C2C3CCC(O3)C2Cc2ccccc2CCC(=O)O)n1 (stereo not drawn) [BMS-180291] | 1.61 |

From ChEMBL document CHEMBL1126688, “Interphenylene 7-oxabicyclo[2.2.1]heptane oxazoles. Highly potent, selective, and long-acting thromboxane A2 receptor antagonists” (J Med Chem, 1993)
